Rows were chosen to be rich in hits. Some 3.5% of all compounds tested hit in one or more screens of this group.
MrgX1 allo act: allosterically activates human MrgX1 receptor signaling; Q96LB2; AID 588675; hit rate 0.63% among 310,000; B-score at 10 µM; MrgX1-HEK293, Fluo-4 calcium flux, FDSS; active compounds read high;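 active = plate-corrected calcium response at least 3 library SD above typical, normal starting fluorescence, not activating the receptor alone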;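 note: compound read alongside a low EC10 to EC30 dose of BAM8-22 agonist; peak minus trough fluorescence over baseline measured at the second addition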
Target sequence (Q96LB2 whole entry, looked up): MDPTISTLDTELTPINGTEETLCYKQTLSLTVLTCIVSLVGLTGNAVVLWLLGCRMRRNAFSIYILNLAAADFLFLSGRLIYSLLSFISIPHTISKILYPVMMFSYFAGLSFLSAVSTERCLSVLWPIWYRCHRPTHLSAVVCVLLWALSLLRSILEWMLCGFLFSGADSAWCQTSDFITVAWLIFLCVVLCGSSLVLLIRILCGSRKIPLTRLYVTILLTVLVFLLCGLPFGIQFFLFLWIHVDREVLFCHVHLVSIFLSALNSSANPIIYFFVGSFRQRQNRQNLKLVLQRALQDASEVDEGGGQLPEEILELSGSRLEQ
MrgX1 antagonist: antagonists of human MrgX1 receptor | MRGX1-HEK293 calcium flux, Fluo-4, BAM8-22 antagonism; active compounds read low | Q96LB2 | B-score at 10 µM | hit rate 1.3% among 310,000;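 active = calcium-response B-score plate-corrected more than 3 library SD below zero, starting fluorescence within 5 deviations, no agonist response on first addition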;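 note: peak minus trough fluorescence over baseline after final BAM8-22 challenge near maximal dose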
RGS4 act: RGS4 potentiation or activation; HEK293 M3R/inducible RGS4, carbachol calcium flux Fluo4; active compounds read low; B-score at 10 µM; hit rate 0.92% among 310,000;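 active = B-score of the integrated calcium signal more than 4 SD below the library mean, with starting fluorescence not abnormally high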;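 note: negative B-score means reduced calcium response which marks RGS4 activation or potentiation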
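System – HEK293 FlpIn-TREx cells, stable M3R, doxycycline-inducible RGS4 · Reagent – ECmax carbachol challenge · Times – compound preincubation 20 min at room temperature before agonist · Technique – Fluo4 fluorescence kinetic imaging of calcium · Measure – B score of integrated Fluo4 ratio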
MrgX1 agonist: activates human MrgX1 receptor signaling; Q96LB2; MrgX1-HEK293 cells, Fluo-4 calcium fluorescence, agonist mode; active compounds read high; B-score at 10 µM; hit rate 0.44% among 310,000; AID 588627;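 active = calcium response B-score plate-corrected fluorescence ratio at least 3 library SD, with starting fluorescence B-score inside 5 SD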
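Assay system: stable human MrgX1 HEK293 cell line. Quantity: 15,000 cells per well. Schedule: cells plated overnight, dye loaded 0.5 h 37 °C, 0.5 h room temperature. Detection: Fluo-4 NW calcium-flux fluorescence, kinetic read. Read-out basis: peak-minus-minimum fluorescence over baseline, converted to B scores. Control set: positive and negative control wells on each plate.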
RGS4 inh: inhibitors of human RGS4. B-score at 10 µM. hit rate 0.45% among 310,000. HEK293 M3R/RGS4 inducible, Fluo-4 calcium flux; active compounds read high; triggered by carbachol at its EC20;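 active = B-score, a plate-corrected calcium signal, over three deviations above library mean, with baseline fluorescence within five deviations of library mean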;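 note: RGS4 expression induced by doxycycline in cells with stable M3 receptor; B-score is computed from the integrated fluorescence ratio over baseline after carbachol; higher B-score means a larger calcium signal and so more RGS4 inhibition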
Target sequence (P49798 whole entry, looked up): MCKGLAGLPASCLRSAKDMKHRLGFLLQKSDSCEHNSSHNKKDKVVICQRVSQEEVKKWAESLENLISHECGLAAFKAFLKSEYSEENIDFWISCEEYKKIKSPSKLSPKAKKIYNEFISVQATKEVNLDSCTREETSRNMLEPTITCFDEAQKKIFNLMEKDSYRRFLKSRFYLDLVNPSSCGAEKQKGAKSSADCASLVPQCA
* marks the source's active call; other numbers are inactive results; i = inactive; / = no result given.

SMILES | MrgX1 allo act | MrgX1 antagonist | RGS4 act | MrgX1 agonist | RGS4 inh
COc1ccc([N+](=O)[O-])cc1NC(=S)NC(C)=O | i | i | i | i | i
CCOC1Cc2ccccc2N(C(N)=O)c2ccccc21 (stereo not given) | i | i | i | i | i
C=C(C)COc1ccc(-c2ncnc(C(F)(F)F)c2-c2ccc(OC)cc2)c(O)c1 | i | i | -7.1* | i | i
C=C(C)CSc1nc2sc3c(c2c(=O)n1-c1ccc(C)cc1)CCN(C)C3 | / | / | -10* | / | i
COc1ccc(C(=O)N/C(=C\c2cn(C)c3ccccc23)C(=O)NCCCN2CCOCC2)cc1 | i | i | i | i | i
COC(=O)c1cc2c(=O)c3ccccc3oc2nc1C | i | i | i | i | i
COc1cc(/C=C2\SC(=N)N(c3ccc(F)cc3)C2=O)ccc1O | i | -4.9* | i | i | i
NCCNC(=O)Cc1cccc(NC(=O)Cc2ccc(Nc3ncnc4c3ncn4[C@@H]3O[C@H](CO)[C@@H](O)[C@H]3O)cc2)c1 | 8.2* | i | i | i | i
Cc1ccc(S(=O)(=O)NNc2ccccc2)c(C)c1 | i | i | / | i | /
Cc1ccc(CN(C(=O)COc2ccc(C)c(C)c2)C2CCS(=O)(=O)C2)o1 (stereo not given) | i | i | i | i | i
C/C(=N\O)C(C)(C)Nc1ccc(Br)cc1 | i | i | i | 26* | i
NC(=O)C1CCN(C2=C(Cl)C(=O)c3ccccc3C2=O)CC1 | i | i | i | 30* | i
CCCCC(=O)N/N=C(\C)c1cccc(NC(=O)C2CC2)c1 | i | -5.6* | i | i | i
CC(C)c1ccc(N2C(=O)CSC23C(=O)N2CCCc4cccc3c42)cc1 (stereo not given) | i | i | -7.6* | i | i
CCOc1ccc(NC(=O)C2C3CCC4C(CCC32)C4(Cl)Cl)cc1 (stereo not given) | i | i | i | i | i
CCCCOc1ccc(/C=C2/Sc3ccccc3C2=O)cc1 | i | i | i | i | i
O=c1c(-c2ccnn2-c2cccc(Cl)c2)cnc2n1CCS2 | i | i | i | i | i
O=C1S/C(=C\c2ccc(O)c([N+](=O)[O-])c2)C(=O)N1Cc1cccc([N+](=O)[O-])c1 | i | i | i | i | i
Cc1nc2ccccc2c2oc(C(=O)N3CC(C)CC(C)C3)cc12 (stereo not given) | i | i | i | i | i
CC(C)CC(=O)NC1(C(F)(F)F)C(=O)N(CC(C)C)C2=C1C(=O)CC(C)(C)C2 (stereo not given) | i | i | i | i | i
Cc1ccc(C(CCNC(C)c2cccs2)c2ccco2)cc1 (stereo not given) | i | i | i | i | i
CC1CC(C)CN(C(=O)C2CCN(S(=O)(=O)c3cccc4cccnc34)CC2)C1 (stereo not given) | i | i | i | i | i
COc1ccc(/C=N/NC(=O)CCC(=O)Nc2ccccc2)cc1OC | i | i | i | i | i
COc1cccc(NC(=S)NC(=O)/C=C/c2ccc(F)cc2)c1 | i | i | i | i | i
COC(=O)C(CC(=O)c1ccc(Br)cc1)n1nc(C)cc1C (stereo not given) | i | i | i | i | i
SMILES | MrgX1 allo act | MrgX1 antagonist | RGS4 act | MrgX1 agonist | RGS4 inh
CC(C)Oc1ccc(C(=O)N2CCN(C(=O)c3ccco3)CC2)cc1 | i | i | i | i | i
Cc1cccc(-c2cc(C(=O)Nc3ccc4c(c3)OCCO4)c3ccccc3n2)c1 | i | i | -7.2* | i | i
Cc1ccc(N(CC2CO2)S(=O)(=O)c2ccc([N+](=O)[O-])cc2)cc1 (stereo not given) | 7.4* | i | i | i | i
COc1ccc(-c2csc(Nc3ccccc3)n2)cc1 | i | i | i | i | i
COc1ccc(C(=O)NC(C(=O)NCC(=O)Nc2c(C)cccc2C)C(C)C)cc1 (stereo not given) | i | i | i | i | i
COc1cc(/C=C2/C(=N)N3C(=NC2=O)SN=C3S(C)(=O)=O)ccc1OS(=O)(=O)c1ccc(C)cc1 | 10* | i | i | i | i
COc1ccc([N+](=O)[O-])c(S(=O)(=O)c2ccccc2)n1 | i | -6.2* | i | i | i
OCCCCNCc1ccc(OCc2ccccc2Cl)cc1 | i | i | -7* | i | i
O=C(OCCN1CCCCC1)c1ccccc1Br | i | i | i | i | i
O=C1c2ccccc2CC1(Cc1ccccc1)Cc1ccccc1 | i | i | -7.1* | i | i
CCN(Cc1ccc(NC(C)=O)cc1)CC1CCCN(CCc2cccc(F)c2)C1 (stereo not given) | i | i | i | i | i
CCc1ccc(C2=CC(c3cc(Br)ccc3F)n3ncnc3N2)cc1 (stereo not given) | 11* | i | / | i | /
COc1ccccc1C(=O)NC(=Nc1nc2ccccc2o1)NC(=O)c1ccccc1OC | i | i | -7.2* | i | i
O=C(NCc1ccc(Cl)cc1)C(=O)NCC1OCCCN1S(=O)(=O)c1cccs1 (stereo not given) | i | i | i | i | i
